# From PubChem
# In the library only some 4.9% were active in any assay of this set; here they are far more common.
# STAT1 inh: STAT1 signaling inhibition; NIH 3T3 STAT1-luciferase reporter, IFN-gamma, luminescence; inhibition, % at 5.5 µM; hit rate 0.35% among 200,000; AID 920;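 active = inhibition above a set limit, the mean inhibition across all tested compounds plus 3 SD, cut at about 34% in these data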;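 also: 0% = IFN-gamma with DMSO and 100% = IFN-gamma with 300 µM nifuroxazide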
# STAT3 activator: increases IL-6 driven STAT3 reporter signal; U3A cells, IL-6 STAT3-luciferase reporter, luminescence; 100% = signal with IL-6 EC80 alone; hit rate 0.91% among 190,000; activation (% of control), % at 5.6 µM;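 active = activation above the screen-wide mean of compound activation plus 3 SD, cut at about 130% in these data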;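 also: 0% = background luminescence of wells with medium and substrate only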
#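 Material: STAT1-lacking human U3A cells, STAT3 luciferase reporter | Benchmarks: IL-6-only wells as 100% reference | Probe or stimulus: IL-6 (33 ng/mL) | Timing: Compound 1 h, then IL-6 6 h at 37 °C | Detection: Luminescence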
# STAT1 activator: increases IFN-gamma driven STAT1 reporter signal; NIH 3T3 STAT1-luciferase reporter, luminescence; 100% = IFN-gamma alone, no compound; activation (% of control), % at 5.5 µM; hit rate 2.6% among 200,000; AID 932;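 active = activation above the screen-wide mean activation plus 3 SD, cut at about 130% in these data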;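 also: raw ratio to IFN-gamma control signal so 100% means no change and 0% no light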
# APP 5'UTR act: activates APP 5'UTR luciferase reporter; SH-SY5Y APP 5'UTR luciferase reporter, luminescence; zero percent = DMSO vehicle wells; activation, % at 2 µM; hit rate 1% among 190,000; AID 1276;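 active = activation above a set limit, based on mean plus 3 SD of controls, cut at about 140% in these data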
# STAT3 blocker: STAT3 signaling inhibition | inhibition, % at 5.5 µM | hit rate 0.89% among 190,000 | U3A cells, IL-6 STAT3-luciferase reporter, luminescence; host cell line lacks STAT1;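 active = inhibition above the mean inhibition across all screened compounds plus 3 SD, cut at about 44% in these data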;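 also: 0% = DMSO only wells and 100% = 100 µM nifuroxazide control wells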
# NF-kB expr up: compounds increasing NF-kB expression in human neuronal cells. hit rate 1.6% among 190,000. NF-kB reporter expression; stronger effect = higher value. fold change at 12.5 µM. AID 1239; in the data active = fold change above about 3.3
# * hit, by the source's call; . = not tested or not shown.
SMILES,STAT1 inh,STAT3 activator,STAT1 activator,APP 5'UTR act,STAT3 blocker,NF-kB expr up
O=C(CSc1nc(C2CCCCC2)nc2ccccc12)N1CCCC1,5,101,93,13,2,1
COc1cc(/C=C/C(=O)CC(=O)/C=C/c2ccc(O)c(OC)c2)ccc1O,1,108,99,-11,-6,7.4*
CCOC(=O)c1sc(NC(=O)CCN2C(=O)c3cccc([N+](=O)[O-])c3C2=O)c(C(=O)OCC)c1C,-1,98,103,2,11,0.91
Cc1nn2c3ccccc3nc2c2ccccc12,-21,134*,115,-6,-41,1.1
O=C(NCc1ccco1)c1ccc2c(c1)C(=O)c1ccccc1-2,-19,95,133*,21,8,1.5
CCOc1cc(/C=N/O)ccc1OCc1ccc(C)cc1,-34,102,130*,18,-6,1.5
O=C(O)C1CC(=O)N(c2ccc(OCc3ccccc3)cc2)C1 (configuration not stated),4,101,96,-6,6,1.2
CC(/C=N/N1CCN(c2ccccc2)CC1)=C\c1ccco1,-41,92,138*,80,13,3.6*
Cc1cc(C(=O)NNC(=S)NCc2ccco2)nn1C,1,95,98,15,7,1.2
COc1cccc(C(=O)COC(=O)CCC(=O)NC2CCCCC2)c1,-7,97,105,2,5,0.97
CCOC(=O)c1ccc(COC(=O)c2ccc(-c3nnc(-c4ccccc4)o3)cc2)o1,-32,117,130*,44,-16,.
O=C(O)C(c1ccccc1)C(c1ccccc1)c1ccccc1 (configuration not stated),-8,101,108,15,7,1.2
Cc1cccc(NC(=S)NNC(=O)c2csc(C(C)C)c2)c1,-36,105,124,131,-2,2.4
Brc1ccccc1-c1nc(-c2ccccc2)no1,-51,121,147*,180*,-25,9.5*
Fc1ccc(Nc2nc(-c3cccnc3)cs2)cc1,-42,157*,136*,106,-64,3.6*
Cc1nc(SCC(=O)Nc2cc(Cl)ccc2[N+](=O)[O-])nc(C)c1C,-7,108,106,-6,-14,0.6
C/C(=N\N=c1/sc2ccccc2n1C)c1ccccn1,-49,100,142*,60,5,2
O=C(COC(=O)CCC(=O)c1cccs1)Nc1cc(S(=O)(=O)N2CCOCC2)ccc1Cl,3,113,97,-10,-15,1.1
Oc1ccc2c(c1)oc1cc(O)ccc12,6,96,95,2,9,7*
O=S(=O)(NC1=NCCC1)c1ccc(F)cc1F,-10,107,107,-4,-7,1.1
CC1(C)Cc2ccccc2C(Nn2cnnc2)=N1,4,95,97,-7,10,0.98
CCOc1cc(C(=O)Nc2cc(C)ccn2)cc(OCC)c1OCC,-8,100,108,3,2,1.1
CCCSc1nc(C)c2cc(C)cc(C)c2n1,12,98,89,-3,0,0.98
CC(=O)c1ccc(OC(=O)C2c3ccccc3Oc3ccccc32)cc1,1,102,99,-4,5,0.92
COc1ccc(-c2cc(C(=O)N/N=C/c3sccc3C)c3ccccc3n2)c(OC)c1,-8,135*,107,-13,-44,1.1
SMILES,STAT1 inh,STAT3 activator,STAT1 activator,APP 5'UTR act,STAT3 blocker,NF-kB expr up
Nc1nc(-c2cccs2)cs1,-19,122,117,6,-21,1.1
O=C1c2ccccc2CN1CCSC(=S)N1CCOCC1,-34,107,130*,42,-4,2.6
Cc1ccc(NC(=O)Nc2ccc3c(c2)OCO3)nc1,-52,97,149*,103,4,4*
Cc1ccc(Nc2ncccc2C(N)=O)cc1[N+](=O)[O-],-47,99,141*,75,2,1.2
CCc1ccc(C2=NN(C(=O)OC)C(O)(C(F)(F)F)C2)cc1 (configuration not stated),38*,48,66,136*,69*,3.2
COc1ccc(C2=NN3C(C2)c2ccccc2OC3c2cccs2)cc1 (configuration not stated),-10,104,108,155*,-1,3.8*
Nc1c2c(nc3sc4c(c13)CCCCC4)CCCCC2,-51,106,145*,185*,-4,4*
O=C(NN1CCCCC1)c1cccc(COc2ccc(Cl)cc2)c1,-34,111,130*,50,-17,1.5
COc1ccc(CNC(=O)CSCc2ccccc2Cl)cc1,-19,101,117,35,0,1.6
O=C(CSc1nc(C2CC2)nc2c1cnn2-c1ccccc1)Nc1c[nH]c(=O)[nH]c1=O,3,110,95,-4,-8,1.4
CSc1ccc(/C=C/C(=O)NC(=O)c2ccccc2O)cc1,3,79,96,89,26,3.7*
COc1ccccc1C(=O)NNC(=O)c1cccc(F)c1,-51,94,146*,129,10,2.3
Oc1ccccc1-c1cc(-c2ccccc2Cl)[nH]n1,-8,93,108,231*,11,8.7*
NNc1nc2ccc(F)cc2s1,-56,124,150*,104,-25,2.1
C=CCOc1ccc(CNc2ccc3[nH]c(=O)[nH]c3c2)cc1OC,-2,103,102,17,0,1
FC(F)(F)Oc1ccc(Nc2nc3ccccc3o2)cc1,-39,102,134*,77,2,1.9
COCCN(C(=S)Nc1ccc(C)cc1C)C(C)c1ccco1 (configuration not stated),-6,102,104,10,2,1.2
c1ccc(OCc2nc3ccccc3[nH]2)cc1,-31,94,129*,101,11,2.4
Cc1c(O)c2c3c(cccc3c1O)C(=O)N(c1ccccc1)C2=O,2,97,98,19,4,0.73
C=CCNC(=S)N/N=C/c1cccc([N+](=O)[O-])c1,-8,106,106,20,-6,0.9
CCCCCCOc1ccc(N2C(=O)CC(N3CCN(CCN=CC4C(=O)CC(C)(C)CC4=O)CC3)C2=O)cc1 (configuration not stated),6,100,94,1,2,0.89
